Records with an inconclusive call do not appear.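 The calls were made as follows, unless noted: active = viability increase at or above a cutoff of the median across tested compounds plus 3 SD (cut at about 8.5% in these data, passing the limit was not always enough); inconclusive = some gains above the cutoff, reason not given; inactive = the rest.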
Columns and labels:
[1] = OD615 S. cerevisiae growth inhibition, permissive medium, pilot counter-assay, permissive growth control for S. cerevisiae lifespan shortening project (AID 705;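 active = growth inhibition above 25% in both replicates, a cutoff set 3 SD above the mean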); settings: OD615, 24 h, at 10 µM, active compounds read high
Summary of the method: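 System: Engineered DeaD yeast | Buffer or medium: SC raffinose/galactose permissive medium | Doses: 10 µM single dose, 0.25% DMSO | Times: 24 h exposure, 30 °C | Measured by: OD615 turbidity read | Read-out: Yeast growth inhibition indicated by reduced 24 h OD615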

[2] = Restrictive medium S. cerevisiae growth inhibition, OD615, pilot screen of yeast lifespan reduction project, restrictive growth control (AID 706;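 active = growth inhibition above a set limit, 3 SD over mean compound inhibition, in both replicates, cut at about 43% in these data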;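 also: modified DeaD lifespan yeast strain shifted to restrictive glucose medium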); settings: OD615, 48 h, at 10 µM, active compounds read high
Summary of the method: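 Assay system: engineered S. cerevisiae DeaD strain; Buffer or medium: CSMM-D glucose medium; Dosing: 10 µM compound, 0.25% DMSO; Times: cell pre-growth 4 h, compound exposure 48 h, 30 °C; Detection: absorbance (optical density) measured at 615 nm.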

[3] = viability gain of MRP-1-high H69AR cells under doxorubicin, pilot screen, MRP-1 activator project, CellTiter-Glo, duplicate (AID 807); settings: H69AR viability with doxorubicin, CellTiter-Glo luminescence; at 10 µM; active compounds read high;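 also: compound pretreatment 18-22 h then 72 h combined with doxorubicin; 0% = doxorubicin alone and 100% = vehicle without doxorubicin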
[4] = growth suppression of beta-catenin knockout HCT116, pilot screen, human colon tumor cells (AID 823;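 active = cell viability at or below a set limit in both duplicate runs, the limit being the all-compound median minus 4 SD, cut at about 23% in these data, passing the limit was not always enough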;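 also: 0% = wells killed by 20 µM Hyamine and 100% = untreated DMSO cell wells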); settings: CellTiter-Glo, 60 h, at 10 µM, active compounds read low
[5] = growth suppression of PTEN-deleted HCT116, pilot screen, cell-based, HCT116 clonal line, CellTiter-Glo (AID 824;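 active = viability at or below 27.92% in each of two runs, the all-compound median minus 4 SD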;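 also: 0% = 20 µM Hyamine control and 100% = vehicle cell control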); settings: 60 h, at 10 µM, active compounds read low
[6] = inhibitors of the yeast RAM network, pilot screen, dse1pr::URA3 reporter, 5-FOA selection (AID 869;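 active = inhibition over a set limit, the all-compound mean plus 3 SD, in both replicate runs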;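 also: 0% = DMSO wells with no growth and 100% = 10 µM 1-NA-PP1 with full growth; RAM network block rescues cells from 5-FOA so hits raise OD615 growth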); settings: S. cerevisiae dse1pr::URA3 5-FOA growth, OD615, 2 d; at 10 µM; active compounds read high; strain carries analog-sensitive mutant Cbk1 kinase
[7] = RAM signaling pathway blockade in yeast – S. cerevisiae, Pdr1DBD-CYC8 efflux-inhibited sensitized strain, primary screen (AID 1298;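 active = RAM network inhibition above 8.4% in each of two replicates, 3 SD over the compound average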;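 also: 0% = DMSO untreated cells without growth and 100% = 10 µM 1-NA-PP1 full growth; higher means more yeast growth rescued from 5-FOA killing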); settings: S. cerevisiae cbk1-as DSE1-URA3 strain, 5-FOA growth OD615, 2 d; at 50 µM; active compounds read high

O=C(NC1CCCCC1)N1CCC(n2c(=O)[nH]c3ccccc32)CC1
inactive: growth inhibition [1] -8.88% | growth inhibition [2] -10.8% | viability increase [3] 1.07% | viability [4] 91.1% | viability [5] 89.6% | inhibition [6] 2.25% | RAM network inhibition [7] 5.7%

Cn1c(NC(=O)c2cc(Cl)ccc2Cl)cc(=O)n(C)c1=O
inactive: growth inhibition [1] 4.47% | growth inhibition [2] 3.21% | viability increase [3] -2.52% | viability [4] 99.9% | viability [5] 94.7% | inhibition [6] 1.17% | RAM network inhibition [7] 1.45%

CC1CC(C)CN(CCCNC(=O)Cn2ncc3c(=O)oc4ccccc4c32)C1 (configuration not stated)
inactive: growth inhibition [1] -0.3% | growth inhibition [2] 0.08% | viability increase [3] -1.86% | viability [4] 99% | viability [5] 101% | inhibition [6] 3.87% | RAM network inhibition [7] 5%

Cc1ccc(S(=O)(=O)CNC(=O)c2ccccc2)cc1
inactive: growth inhibition [1] -4.27% | growth inhibition [2] 3.26% | viability increase [3] 1.64% | viability [4] 97.8% | viability [5] 96.8% | inhibition [6] 1.57% | RAM network inhibition [7] 0.51%

COc1ccc(N2C(=O)C3CCCN3C2c2ccc(C)cc2)cc1 (configuration not stated)
inactive: growth inhibition [1] -2.01% | growth inhibition [2] 2.53% | viability increase [3] -1.95% | viability [4] 97.6% | viability [5] 99.2% | inhibition [6] 1.94% | RAM network inhibition [7] -1.51%

COc1cccc(-c2nc(CS(=O)CC(=O)O)c(C)o2)c1 (configuration not stated)
inactive: growth inhibition [1] -1.73% | growth inhibition [2] 2.52% | viability increase [3] -0.27% | viability [4] 99.9% | viability [5] 99.5% | inhibition [6] 1.31% | RAM network inhibition [7] 4.89%

Cc1nn(Cc2ccc(Cl)c(Cl)c2)c(C)c1NC(=O)c1cc(C2CC2)on1
inactive: growth inhibition [1] -10.7% | growth inhibition [2] 1.77% | viability increase [3] 1.41% | viability [4] 79% | viability [5] 84.7% | inhibition [6] 0.125% | RAM network inhibition [7] 2.79%

c1ccc(-c2noc(CSc3nnnn3-c3ccccc3)n2)cc1
inactive: growth inhibition [1] -10.7% | growth inhibition [2] 22.4% | viability increase [3] 0.25% | viability [4] 97.8% | viability [5] 94% | inhibition [6] 0.485% | RAM network inhibition [7] 3.86%

Nc1c(C(=O)NCc2cccnc2)sc(=S)n1-c1ccccc1
inactive: growth inhibition [1] 11.3% | growth inhibition [2] 25.7% | viability increase [3] -1.61% | viability [4] 90.3% | viability [5] 83.6% | inhibition [6] 2.5% | RAM network inhibition [7] 2.58%

Cc1ccc(N2Cc3ccccc3OC(C)C2=O)cc1 (configuration not stated)
inactive: growth inhibition [1] -1.43% | growth inhibition [2] 0.105% | viability increase [3] -3.99% | viability [4] 90.3% | viability [5] 91.3% | inhibition [6] 0.735% | RAM network inhibition [7] 1.16%

COc1ccc(C2CC(c3ccc(Cl)cc3)n3nc(N)nc3N2)cc1 (configuration not stated)
inactive: growth inhibition [1] -5.72% | growth inhibition [2] 10.7% | viability increase [3] 2.46% | viability [4] 100% | viability [5] 95.1% | inhibition [6] 3.23% | RAM network inhibition [7] 4.44%

CC(=O)Nc1nnc(C)s1
inactive: growth inhibition [1] -17% | growth inhibition [2] -8.07% | viability increase [3] -2.11% | viability [4] 103% | viability [5] 93.3% | inhibition [6] 1.29% | RAM network inhibition [7] 1.53%

COc1cc2c(cc1OC)CN(S(C)(=O)=O)CC2
inactive: growth inhibition [1] -0.905% | growth inhibition [2] -20.7% | viability increase [3] -2.27% | viability [4] 110% | viability [5] 94.7% | inhibition [6] 1.33% | RAM network inhibition [7] 1.26%

COc1cccc(C2CC(c3cccc(C)c3)n3ncnc3N2)c1 (configuration not stated)
inactive: growth inhibition [1] -9.14% | growth inhibition [2] -3.84% | viability increase [3] -2.07% | viability [4] 90% | viability [5] 90.4% | inhibition [6] 0.92% | RAM network inhibition [7] 0.74%

c1ccc(N2CCN(C3CCSC3)CC2)cc1 (configuration not stated)
inactive: growth inhibition [1] -20.2% | growth inhibition [2] -15.7% | viability increase [3] 1.11% | viability [4] 96% | viability [5] 94.3% | inhibition [6] 1.05% | RAM network inhibition [7] -1.2%

CCCC(=O)NC(C)c1nc2ccccc2n1CC (configuration not stated)
inactive: growth inhibition [1] -0.24% | growth inhibition [2] 4.37% | viability increase [3] 0.02% | viability [4] 97% | viability [5] 94.4% | inhibition [6] 0.97% | RAM network inhibition [7] 2.35%

Cn1c(=O)oc2cc(S(=O)(=O)NCCN3CCN(c4ccccc4F)CC3)ccc21
inactive: growth inhibition [1] -14.7% | growth inhibition [2] 0.235% | viability increase [3] -2.88% | viability [4] 100% | viability [5] 88.8% | inhibition [6] 0.835% | RAM network inhibition [7] 1.48%

Clc1ccccc1C1CC(c2ccccc2)Nc2ncnn21 (configuration not stated)
inactive: growth inhibition [1] -10.9% | growth inhibition [2] -11.2% | viability increase [3] -1.24% | viability [4] 83.9% | viability [5] 81.2% | inhibition [6] 2.05% | RAM network inhibition [7] -0.69%

COc1ccc(-c2cn3c(C)c(C(=O)N4CCN(c5ccc(OC)cc5)CC4)sc3n2)cc1
inactive: growth inhibition [1] -5.73% | growth inhibition [2] -9.94% | viability increase [3] -1.79% | viability [4] 103% | viability [5] 104% | inhibition [6] 2.58% | RAM network inhibition [7] 3.17%

CN(C)/C=N/c1c(C#N)cnn1-c1ccccc1
inactive: growth inhibition [1] -5.88% | growth inhibition [2] -14.5% | viability increase [3] -1.11% | viability [4] 103% | viability [5] 96.6% | inhibition [6] 1.95% | RAM network inhibition [7] 4.32%

Cn1c(SCc2nc3ccccc3[nH]2)nnc1-c1cccnc1
inactive: growth inhibition [1] 3.69% | growth inhibition [2] 24.8% | viability increase [3] -2.45% | viability [4] 95.1% | viability [5] 99.1% | inhibition [6] 2.94% | RAM network inhibition [7] 5.38%

Cc1nn(Cc2ccccc2)c(N)c1C#N
inactive: growth inhibition [1] -2.69% | growth inhibition [2] 1.22% | viability increase [3] 0.68% | viability [4] 107% | viability [5] 98.3% | inhibition [6] 1.58% | RAM network inhibition [7] 5.62%

O=C(c1cnc2n(c1=O)CCS2)N1CCN(C(c2ccccc2)c2ccc(Cl)cc2)CC1 (configuration not stated)
inactive: growth inhibition [1] -9.19% | growth inhibition [2] -3.16% | viability increase [3] -5.31% | viability [4] 79.1% | viability [5] 63.7% | inhibition [6] 1.31% | RAM network inhibition [7] 2.72%

COc1ccc(C(=O)NCCSCc2ccco2)cc1OC
inactive: growth inhibition [1] -9.5% | growth inhibition [2] 5.73% | viability increase [3] -4.86% | viability [4] 98.2% | viability [5] 95.6% | inhibition [6] 1% | RAM network inhibition [7] 5.47%

Cc1onc(-c2ccccc2)c1C(=O)N1CCN(C/C=C/c2ccccc2)CC1
inactive: growth inhibition [1] -2.69% | growth inhibition [2] 5.24% | viability increase [3] -5.02% | viability [4] 78.9% | viability [5] 75.6% | inhibition [6] 2.72% | RAM network inhibition [7] 3.92%

CC1(C)CC(=O)C2=C(C1)Nc1ccccc1NC2c1ccccn1 (configuration not stated)
inactive: growth inhibition [1] 11.4% | growth inhibition [2] 3.1% | viability increase [3] -3.1% | viability [4] 100% | viability [5] 95.4% | inhibition [6] 0.245% | RAM network inhibition [7] 3.12%

CCOc1ccccc1C(=O)NC1CCN(Cc2nnnn2C2CCCC2)CC1
inactive: growth inhibition [1] -6.12% | growth inhibition [2] -7.94% | viability increase [3] -1.67% | viability [4] 102% | viability [5] 98.9% | inhibition [6] 0.9% | RAM network inhibition [7] 1.76%

CC(NC(=O)COc1ccccc1)C(c1ccccc1)N1CCN(C)CC1 (configuration not stated)
inactive: growth inhibition [1] -4.2% | growth inhibition [2] -7.49% | viability increase [3] -3.94% | viability [4] 97% | viability [5] 96.8% | inhibition [6] 1.02% | RAM network inhibition [7] 4.65%

COc1ccccc1-c1cc(C(F)(F)F)nc(N2CCN(c3ccccc3)CC2)n1
inactive: growth inhibition [1] -2.88% | growth inhibition [2] -13.6% | viability increase [3] -1.89% | viability [4] 77.5% | viability [5] 78.8% | inhibition [6] 3.9% | RAM network inhibition [7] 4.72%

CCOC(=O)CSC1=C(C#N)C(c2ccccc2Cl)C(C(=O)OC)C(=O)N1 (configuration not stated)
inactive: growth inhibition [1] -8.45% | growth inhibition [2] -0.68% | viability increase [3] -0.9% | viability [4] 90.3% | viability [5] 91.8% | inhibition [6] 0.14% | RAM network inhibition [7] 2.05%

CCOC(=O)c1cc2c(=O)n3cccc(C)c3nc2n(CCCOC)c1=NC(=O)c1cccnc1
inactive: growth inhibition [1] -11.3% | growth inhibition [2] -9.9% | viability increase [3] -4.94% | viability [4] 92.5% | viability [5] 92.2% | inhibition [6] 0.515% | RAM network inhibition [7] 6.01%

O=C(Nc1ccc(Cl)cn1)c1cccc(F)c1
inactive: growth inhibition [1] -8.65% | growth inhibition [2] 3.83% | viability increase [3] -5.84% | viability [4] 37% | viability [5] 33.9% | inhibition [6] 0.27% | RAM network inhibition [7] 1.17%

CCOC(=O)c1ccc(NC(=O)C23CCC(C)(C(=O)O2)C3(C)C)cc1 (configuration not stated)
inactive: growth inhibition [1] 1.15% | growth inhibition [2] 4.45% | viability increase [3] 1.07% | viability [4] 93.5% | viability [5] 101% | inhibition [6] -0.095% | RAM network inhibition [7] 5.33%

O=C(NCc1ccc2c(c1)OCO2)C1CC(=O)N(CCc2ccccc2)C1 (configuration not stated)
inactive: growth inhibition [1] 0.26% | growth inhibition [2] 0.755% | viability increase [3] -0.29% | viability [4] 96.1% | viability [5] 95.7% | inhibition [6] 2.38% | RAM network inhibition [7] 2.32%

CC(=O)c1ccc(OCC(O)CN2C(C)CCCC2C)cc1 (configuration not stated)
inactive: growth inhibition [1] -1.28% | growth inhibition [2] -5.97% | viability increase [3] -0.1% | viability [4] 97.8% | viability [5] 98.1% | inhibition [6] 0.78% | RAM network inhibition [7] 1.46%

C=C(C)CSC1=C(C#N)C(c2ccccc2)CC(=O)N1 (configuration not stated)
inactive: growth inhibition [1] -13.1% | growth inhibition [2] -8.52% | viability increase [3] -2.09% | viability [4] 86.6% | viability [5] 84.1% | inhibition [6] 0.55% | RAM network inhibition [7] 4.86%

Source: PubChem BioAssay
